# Measurements as given in ChEMBL document CHEMBL1955763, “Antimicrobial activity of sulfonamides containing 5-chloro-2-hydroxybenzaldehyde and 5-chloro-2-hydroxybenzoic acid scaffold” (Eur J Med Chem, 2012).
# What was measured:
# [1] = tested on: Trichosporon asahii; assay: Antifungal activity against Trichosporon asahii 1188 after 24 hrs by broth microdilution method; type: functional; conditions: Trichosporon asahii, 1188, 24 h
# How it was run: (§1)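 Microdilution broth per CLSI M27-A3 (yeasts) or M38-A2 (moulds) in RPMI 1640 with glutamine, buffered to pH 7.0 with 0.165 mol MOPS. Compounds were in DMSO. Final inoculum was 5 × 10³ ± 0.2 CFU/mL. Other conditions matched the antibacterial assay, with MIC as IC₉₀ read visually and at 540 nm. Determined twice, in duplicate.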
# [2] = tested on: Aspergillus fumigatus; assay: Antifungal activity against Aspergillus fumigatus 231 after 24 hrs by broth microdilution method; type: functional; conditions: Aspergillus fumigatus, 231, 24 h; how it was run: as §1
# [3] = tested on: Lichtheimia corymbifera; assay: Antifungal activity against Absidia corymbifera 272 after 24 hrs by broth microdilution method; type: functional; conditions: Lichtheimia corymbifera, 272, 24 h; how it was run: as §1
# [4] = tested on: Trichophyton mentagrophytes; assay: Antifungal activity against Trichophyton mentagrophytes 445 after 24 hrs by broth microdilution method; type: functional; conditions: Trichophyton mentagrophytes, 445, 24 h
# [5] = Selectivity ratio of IC50 for human HepG2 cell sto MIC100 for Mycobacterium kansasii 6509/96; type: functional
# [6] = Selectivity ratio of IC50 for human HepG2 cell sto MIC90 for Staphylococcus aureus CCM 4516/08; type: functional
# [7] = tested on: Mycobacterium tuberculosis; assay: Antimycobacterial activity against Mycobacterium tuberculosis H37Rv 331/88 after 14 days; type: functional; conditions: H37Rv 331/88, 336 h
# [8] = Selectivity ratio of IC50 for human HepG2 cell sto MIC100 for Mycobacterium kansasii 235/80; type: functional
# [9] = tested on: HepG2; assay: Cytotoxicity against human HepG2 cells after 24 hrs by MTS assay; type: cell-based; conditions: HepG2, 24 h
# How it was run: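 Hep G2 human liver cells (passage 3–4), 10 000 per well, in MEM with 1% glutamine, 10% fetal serum and 1% non-essential amino acids. Compounds were added from DMSO at eight increasing concentrations in quadruplicate. Exposure was 24 h at 37 °C in 5% CO₂, then MTS reagent for 1.5 h. Formazan was read at 490 nm and IC₅₀ derived as 50% of control viability.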
# [10] = tested on: Mycobacterium tuberculosis; assay: Antimycobacterial activity against Mycobacterium tuberculosis H37Rv 331/88 after 21 days; type: functional; conditions: H37Rv 331/88, 504 h
# How it was run: (§2)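 Micromethod in Sula semisynthetic medium, with compounds added as DMSO solutions over a two-fold series from 1000 down to 1. Inoculum for M. avium 330/88 was a 10⁻⁵ dilution. Plates were incubated at 37 °C and MIC was read after 14 and 21 days.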
# [11] = tested on: Mycobacterium avium; assay: Antimycobacterial activity against isoniazid-, rifampicin-, ofloxacin-, ethambutol-resistant Mycobacterium avium 330/88 after 14 days; type: functional; conditions: 330/88, 336 h; how it was run: as §2
# [12] = tested on: Mycobacterium avium; assay: Antimycobacterial activity against isoniazid-, rifampicin-, ofloxacin-, ethambutol-resistant Mycobacterium avium 330/88 after 21 days; type: functional; conditions: 330/88, 504 h; how it was run: as §2
# [13] = tested on: Mycobacterium kansasii; assay: Antimycobacterial activity against Mycobacterium kansasii 235/80 after 7 days; type: functional; conditions: 235/80, 168 h
# How it was run: (§3)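 Micromethod MIC in Sula semisynthetic medium, with compounds added as DMSO solutions at […]. Incubation at 37 °C. Inocula: M. kansasii 235/80 at dilution 10⁻⁴, clinical isolate 6509/96 at 10⁻⁵.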
# [14] = tested on: Mycobacterium kansasii; assay: Antimycobacterial activity against Mycobacterium kansasii 235/80 after 14 days; type: functional; conditions: 235/80, 336 h; how it was run: as §3
# [15] = tested on: Mycobacterium kansasii; assay: Antimycobacterial activity against Mycobacterium kansasii 235/80 after 21 days; type: functional; conditions: 235/80, 504 h; how it was run: as §3
# [16] = tested on: Mycobacterium kansasii; assay: Antimycobacterial activity against Mycobacterium kansasii 6509/96 after 7 days; type: functional; conditions: 6509/96, 168 h; how it was run: as §3
# [17] = tested on: Mycobacterium kansasii; assay: Antimycobacterial activity against Mycobacterium kansasii 6509/96 after 14 days; type: functional; conditions: 6509/96, 336 h; how it was run: as §3
# [18] = tested on: Mycobacterium kansasii; assay: Antimycobacterial activity against Mycobacterium kansasii 6509/96 after 21 days; type: functional; conditions: 6509/96, 504 h; how it was run: as §3
# [19] = tested on: Staphylococcus aureus; assay: Antibacterial activity against Staphylococcus aureus CCM 4516/08 after 24 hrs by broth microdilution method; type: functional; conditions: CCM 4516/08, 24 h
# How it was run: (§4)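 Microdilution broth method modified from M07-A07, in Mueller-Hinton broth at pH 7.4 (±0.2). Compounds were dissolved in DMSO. Inoculum was made in sterile water to 0.5 McFarland (1.5 × 10⁸ CFU/mL). MIC was taken as IC₉₀, meaning ≥90% growth reduction versus the drug-free control. Growth was read visually and by absorbance at 540 nm.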
# [20] = tested on: Staphylococcus aureus; assay: Antibacterial activity against Staphylococcus aureus CCM 4516/08 after 48 hrs by broth microdilution method; type: functional; conditions: CCM 4516/08, 48 h
# How it was run: (§5)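 Broth microdilution modified from standard M07-A07 in Mueller-Hinton broth at pH 7.4 (±0.2). Compounds were dissolved in DMSO. Inoculum in sterile water was adjusted to 0.5 McFarland (1.5 × 10⁸ CFU/mL). MIC was taken as IC₉₀, i.e. ≥90% growth reduction versus control, read visually and spectrophotometrically at 540 nm.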
# [21] = tested on: Staphylococcus aureus; assay: Antibacterial activity against methicillin-resistant Staphylococcus aureus H 5996/08 after 24 hrs by broth microdilution method; type: functional; conditions: H 5996/08, 24 h; how it was run: as §4
# [22] = tested on: Staphylococcus aureus; assay: Antibacterial activity against methicillin-resistant Staphylococcus aureus H 5996/08 after 48 hrs by broth microdilution method; type: functional; conditions: H 5996/08, 48 h; how it was run: as §4
# [23] = tested on: Staphylococcus epidermidis; assay: Antibacterial activity against methicillin-resistant Staphylococcus epidermidis H 6966/08 after 24 hrs by broth microdilution method; type: functional; conditions: H 6966/08, 24 h; how it was run: as §4
# [24] = tested on: Staphylococcus epidermidis; assay: Antibacterial activity against methicillin-resistant Staphylococcus epidermidis H 6966/08 after 48 hrs by broth microdilution method; type: functional; conditions: H 6966/08, 48 h; how it was run: as §4
# [25] = tested on: Escherichia coli; assay: Antibacterial activity against Escherichia coli CCM 4517 after 24 hrs by broth microdilution method; type: functional; conditions: CCM 4517, 24 h; how it was run: as §5
# [26] = tested on: Klebsiella pneumoniae; assay: Antibacterial activity against Klebsiella pneumoniae D 11750/08 after 24 hrs by broth microdilution method; type: functional; conditions: D 11750/08, 24 h; how it was run: as §5
# [27] = tested on: Klebsiella pneumoniae; assay: Antibacterial activity against ESBL-positive Klebsiella pneumoniae J 14368/08 after 24 hrs by broth microdilution method; type: functional; conditions: J 14368/08, 24 h; how it was run: as §5
# [28] = tested on: Pseudomonas aeruginosa; assay: Antibacterial activity against Pseudomonas aeruginosa CCM 1961 after 24 hrs by broth microdilution method; type: functional; conditions: CCM 1961, 24 h; how it was run: as §5
# [29] = tested on: Candida albicans; assay: Antifungal activity against Candida albicans ATCC 44857 after 24 hrs by broth microdilution method; type: functional; conditions: ATCC 44857, 24 h; how it was run: as §1
# [30] = tested on: Candida tropicalis; assay: Antifungal activity against Candida tropicalis 156 after 24 hrs by broth microdilution method; type: functional; conditions: Candida tropicalis, 156, 24 h; how it was run: as §1
# [31] = tested on: Nakaseomyces glabratus; assay: Antifungal activity against Candida glabrata 20/I after 24 hrs by broth microdilution method; type: functional; how it was run: as §1
# [32] = tested on: Pichia kudriavzevii; assay: Antifungal activity against Candida krusei E58 after 24 hrs by broth microdilution method; type: functional; conditions: E58, 24 h; how it was run: as §1
# [33] = tested on: Enterococcus sp.; assay: Antibacterial activity against Enterococcus sp. J 14365/08 after 24 hrs by broth microdilution method; type: functional; conditions: J 14365/08, 24 h; how it was run: as §5
# [34] = tested on: Mycobacterium tuberculosis; assay: Antituberculosis activity against Mycobacterium tuberculosis H37Rv after 18 hrs by alamar blue assay; type: functional, organism-based
# [35] = Selectivity ratio of IC50 for human HepG2 cell sto MIC90 for methicillin-resistant Staphylococcus aureus H 5996/08; type: functional
# [36] = tested on: Mycobacterium avium complex sp.; assay: Antimycobacterial activity against Mycobacterium avium complex; type: functional
SMILES,Ratio [5],Ratio [6],MIC [7] [µM],Ratio [8],IC50 [9] [µM],MIC [10] [µM],MIC [11] [µM],MIC [12] [µM],MIC [13] [µM],MIC [14] [µM],MIC [15] [µM],MIC [16] [µM],MIC [17] [µM],MIC [18] [µM],MIC [19] [µM],MIC [20] [µM],MIC [21] [µM],MIC [22] [µM],MIC [23] [µM],MIC [24] [µM],other results
Cc1cc(NS(=O)(=O)c2ccc(/N=C/c3cc(Cl)ccc3O)cc2)no1,12.1,6.1,125,12.1,193,250,62.5,125,4,8,16,4,4,8,31.2,31.2,15.6,31.2,> 500,> 500,MIC [1]: > 125 µM; MIC [2]: > 125 µM; MIC [3]: > 125 µM; MIC [4]: > 125 µM; MIC [25]: 125 µM; MIC [26]: 500 µM; MIC [27]: 500 µM; MIC [28]: ≥ 500 µM; MIC [29]: > 125 µM; MIC [30]: > 125 µM; MIC [31]: > 125 µM; MIC [32]: > 125 µM
Cc1cc(C)nc(NS(=O)(=O)c2ccc(NC(=O)c3cc(Cl)ccc3O)cc2)n1,5.4,10.8,125,5.4,337,125,32,62.5,16,32,62.5,16,62.5,62.5,15.6,15.6,15.6,31.2,31.2,250,MIC [1]: 125 µM; MIC [4]: 125 µM; MIC [33]: 125 µM
Nc1ccc(S(=O)(=O)Nc2nccs2)cc1 [SULFATHIAZOLE],1040.3,33.2,32,1040.3,4160,62.5,62.5,62.5,2,4,4,1,2,2,31.2,62.5,62.5,125,> 500,> 500,IC50 [34]: ≥ 5 µM
Cc1cc(NS(=O)(=O)c2ccc(N)cc2)no1 [SULFAMETHOXAZOLE],163.9,5.2,32,163.9,2620,32,32,62.5,8,16,16,4,4,4,250,500,62.5,250,250,500,MIC [2]: 250 µM; Ratio [35]: 5.2; MIC50 [36]: 30 µg/mL; MIC80 [36]: 30 µg/mL; MIC [25]: ≥ 500 µM; MIC [26]: ≥ 500 µM; MIC [27]: ≥ 500 µM; MIC [28]: ≥ 500 µM
